Screens deposited in PubChem BioAssay by The Scripps Research Institute Molecular Screening Center.
Most compounds without a hit are left out; they make up all but 3.3% or so of the library.
TDP2 inh: TDP2 (human) inhibition, absorbance primary screen. O95551. recombinant TDP2, T5PNP hydrolysis, p-nitrophenol absorbance 415 nm. inhibition, % at 12.8 µM. 370,000 compounds, 0.34% hits;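 active = inhibition above the mean of all tested compounds plus 3 SD, set per campaign, cut at about 25% in these data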
Target sequence (O95551 whole entry, looked up): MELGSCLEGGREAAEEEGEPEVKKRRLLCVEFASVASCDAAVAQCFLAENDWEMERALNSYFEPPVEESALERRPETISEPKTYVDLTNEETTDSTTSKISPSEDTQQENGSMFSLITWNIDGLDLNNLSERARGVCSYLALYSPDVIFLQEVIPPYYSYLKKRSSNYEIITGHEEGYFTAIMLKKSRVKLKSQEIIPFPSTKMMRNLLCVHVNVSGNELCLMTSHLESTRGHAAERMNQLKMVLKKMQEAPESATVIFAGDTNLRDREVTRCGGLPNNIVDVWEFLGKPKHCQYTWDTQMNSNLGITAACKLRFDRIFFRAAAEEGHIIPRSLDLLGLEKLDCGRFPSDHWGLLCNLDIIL
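Assay system: Recombinant human TDP2 | Quantity: 120 nM TDP2 per well | Incubation: 2 h at 37 °C | Signal: Epi absorbance | Evaluation: Percent inhibition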
SIAE primary: inhibitors of human sialic acid acetylesterase SIAE; Q9HAT2; SIAE FP-Rh probe binding, fluorescence polarization; inhibition, % at 9.66 µM; 370,000 compounds, 0.69% hits; AID 1053197;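 active = inhibition above a cutoff: mean of compounds within the control limits plus 3 SD of those, cut at about 17% in these data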
LEDGF integ inh: blocks HIV-1 LEDGF/p75-dependent DNA integration | TR-FRET IN-LEDGF/p75 DNA integration, Eu/Cy5 | inhibition, % at 3.7 µM | 370,000 compounds, 0.64% hits | AID 743269;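 active = inhibition above the screen-wide mean plus 3 SD, cut at about 13% in these data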;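 also: signal is the Cy5 over europium emission ratio at 671 and 618 nm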
UHRF1 binding: blocks human UHRF1 binding to methylated DNA. inhibition, % at 4.4 µM. 370,000 compounds, 0.75% hits. AID 687016. UHRF1 binding to methylated oligo, TR-FRET. Q96T88; in the data active = inhibition above about 21%;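 also: UHRF1 SRA domain binding a hemimethylated CpG hairpin DNA probe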
MBD2 DNA inh: blocks human MBD2 binding to methylated DNA; TR-FRET, MBD2 binding to methylated oligonucleotide; inhibition, % at 4.4 µM; Q9UBB5; 370,000 compounds, 0.31% hits; AID 686964; in the data active = inhibition above about 13%
PRMT1 inh: inhibitors of human PRMT1; Q99873; inhibition, % at 2.79 µM; recombinant PRMT1, activity-based probe fluorescence polarization; 370,000 compounds, 1.3% hits; AID 652257;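 active = inhibition above about 21% made by adding two undisclosed values, limit read from the data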
SIAE inh conf: human SIAE inhibition, confirmation; shares compounds with SIAE primary; SIAE FP-Rh activity-based probe, fluorescence polarization; inhibition, % at 9.66 µM; 2,300 compounds, 13% hits; AID 1117263;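 active = mean inhibition of the replicates above the hit cutoff set in the primary screen, cut at about 17% in these data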;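 also: inhibitors lower polarization as more probe stays unbound to SIAE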
Each line names hits and unclear results; the compound was inactive in the other large screens (follow-up assays come after a bar, where shown).

Cc1ccccc1CN1CCCCC(NC(=O)c2c(F)cccc2F)C1=O (stereo not drawn)	none
O=C(c1cccnc1Cl)N1CCC(Oc2cccnc2)CC1	none
COC(=O)[C@H](CC(C)C)N(CCc1cn(CC2CCCCC2)nn1)S(=O)(=O)c1ccc(F)cc1Br	none
CCc1c(-c2cccc(F)c2)ncn1CCc1ccccc1OC	none
COC(=O)c1cc(C(=O)OC)cc(N2C(=O)CC(Sc3nc(C)cc(C)n3)C2=O)c1 (stereo not drawn)	none
COc1ccccc1N1CCN(C2CCCN(Cc3cccc(O)c3)C2)CC1 (stereo not drawn)	SIAE primary 17 | SIAE inh conf inactive
Nc1ncnc2c1ncn2[C@@H]1O[C@H](C(=O)N[C@@H](CO)c2ccccc2)[C@@H](O)[C@H]1O	SIAE primary 17 | SIAE inh conf 19
O=S(=O)(NCC(c1cccnc1)N1CCOCC1)c1ccccc1 (stereo not drawn)	none
COc1ccc(CCNC(=O)c2c(N)[nH]c(C(=O)c3ccccc3)c2-c2ccc(N(C)C)cc2)cc1	none
COc1ccc(Br)cc1CNc1ccc(O)cc1	SIAE primary 32 | SIAE inh conf inactive
Cc1c(Cl)cccc1NC(=O)CNC(=O)C1CC(=O)N(C2CCCC2)C1 (stereo not drawn)	SIAE primary 21.1 | SIAE inh conf inactive
Cc1ccc(NC2=C(Cl)C(=O)OC2NC(=O)c2ccccc2)cc1 (stereo not drawn)	none
CCOC(=O)c1c(C)[nH]c(C2=NNC(=Nc3ccc(OCC)cc3)SC2)c1C	SIAE primary 28 | SIAE inh conf inactive
CN(C)C(=O)N1CCN(C(=O)[C@H](CCc2ccccc2)NC(=O)[C@H]2O[C@@H](n3cnc4c(N)ncnc43)[C@H](O)[C@@H]2O)CC1	SIAE primary 36 | SIAE inh conf 43
Cc1cccc(C(=O)NCC(=O)NCC(c2ccco2)N2CCCCC2)c1 (stereo not drawn)	SIAE primary 18 | SIAE inh conf inactive
CS(=O)(=O)c1ccc(Cl)c(NC(=O)c2cccc(N3C(=O)CCC3=O)c2)c1	SIAE primary 19.3 | SIAE inh conf inactive
c1csc(-c2ccn[nH]2)c1	none
CCCCOCCCNC(=O)C[C@H]1C[C@@]2(C(=O)OC)C(=C[C@H](COCc3ccccc3)O[C@@H]2C)N(Cc2ccco2)C1=O	none
CC(C)(C)c1ccc(-c2cn(C[C@H](Cc3ccccc3)n3c(=O)c4ccccc4n3Cc3ccccc3)nn2)cc1	none
COC(=O)[C@@]12C[C@@H](CC(=O)NCc3ccc(C)o3)C(=O)N(Cc3ccc4c(c3)OCO4)C1=CCC(C)(C)C2	SIAE primary 17 | SIAE inh conf inactive
Cc1noc(C)c1NC(=O)Nc1ccc2c(c1)C(=O)N(C)[C@H]1CC[C@H](CC(=O)NCc3ccc(Cl)cc3)O[C@@H]1CO2	none
CC(C)CN1C(=O)[C@]2(CC(=O)N(C)C2c2ccccc2)c2cc(-n3cc(CN(C)C)nn3)ccc21 (stereo partly drawn)	SIAE primary 18 | SIAE inh conf inactive
COC(=O)[C@]12C[C@H](CC(=O)NCCc3ccccc3OC)C(=O)N(CCc3ccc(OC)c(OC)c3)C1=C[C@H](C(C)C)O[C@@H]2C1CC1	none
O=C(COC(=O)c1cnccn1)N=c1sccn1Cc1ccccc1Cl	SIAE primary 20.3 | SIAE inh conf inactive
Cc1ccc(-c2csc3ncnc(N4CCN(S(=O)(=O)c5ccc(C#N)cc5)CC4)c23)cc1	none
O=C(NCC1CCCCC1)c1cc(S(=O)(=O)N2CCOCC2)ccc1F	SIAE primary 78.8 | SIAE inh conf inactive
Nn1c(SCC(=O)NC2CCCCC2)nnc1-c1cc(-c2ccccc2)n[nH]1	none
COc1ccc(CCC(=O)N2CCCC(Nc3ccc(C)c(C)c3)C2)cc1OC (stereo not drawn)	SIAE primary 17 | SIAE inh conf inactive
CN1C(=O)c2cc(NS(C)(=O)=O)ccc2OC[C@H]2O[C@@H](CC(=O)NCc3ccc(-c4ccccc4)cc3)CC[C@@H]21	none
Nc1nc(NCc2ccco2)nc(N2CCCCC2)c1[N+](=O)[O-]	SIAE primary 19 | SIAE inh conf inactive
COc1ccc(C2CCC3(CCC(=O)N3CCOC(=O)NCc3ccc(Cl)cc3)CC2)cc1 (stereo not drawn)	none
O=C(c1cc(Cl)ccc1F)N1CCCC(Nc2ccc3c(c2)OCCO3)C1 (stereo not drawn)	SIAE primary 17 | SIAE inh conf inactive
COC(=O)[C@]12C[C@H](CC(=O)N3CCN(C(=O)c4ccco4)CC3)C(=O)N(Cc3ccco3)C1=C[C@H](COCc1ccccc1)O[C@@H]2C	none
Cc1ccc(-n2c(SCc3ccc(Cl)c(Cl)c3)nnc2-c2ccc(C(C)(C)C)cc2)cc1	none
CCCC[C@H]1C2CC(OC(=O)Nc3cccc(C(F)(F)F)c3)C(C2)[C@H]2CCCCN21 (stereo partly drawn)	none
C=CCNc1nc(NCc2ccc(NC(C)=O)cc2)c2sc(-c3ccccc3)cc2n1	SIAE primary 39 | SIAE inh conf 37
COC(=O)[C@]12C[C@H](CC(=O)NCc3ccccc3)C(=O)N(Cc3ccco3)C1=C[C@H](C(C)(C)C)O[C@@H]2C	none
O=C(CSc1nnc(CN2CCOCC2)n1-c1ccc(Cl)cc1)Nc1cc(Cl)ccc1O	SIAE primary 26.6 | SIAE inh conf inactive
O=C(Nc1cccc2[nH]ncc12)NS(=O)(=O)c1ccccc1	SIAE primary 48 | SIAE inh conf inactive
CC1CCN(C(=O)c2ccc3c(c2NCCO)C(=O)c2ccccc2C3=O)CC1	none
CC(Sc1ccc(Cl)cc1)C(=O)NNC(=O)c1csc(N2CCOCC2)n1 (stereo not drawn)	none
O=C(N/N=C/c1cc(Cl)c(O)c(Cl)c1)c1cc2c(ccc3ccccc32)o1	SIAE primary 55.3 | SIAE inh conf 40.9
COC(=O)[C@]12C[C@H](CC(=O)NCc3ccccc3)C(=O)N(Cc3cccc4ccccc34)C1=C[C@H](C(C)C)O[C@@H]2C1CC1	none
CCOc1ccc(C2C(C(=O)OC)=CN(C(C)c3ccccc3)C=C2C(=O)OC)cc1 (stereo not drawn)	SIAE primary 18 | SIAE inh conf inactive
CCOC(=O)N[C@H](C(=O)N1CCC[C@H]1C(=O)NCCc1ccccc1Cl)c1ccccc1	none
CCC(c1ccccc1)c1noc(CCN(CC)CC)n1 (stereo not drawn)	SIAE primary 19.9 | SIAE inh conf inactive
O=[N+]([O-])c1cc([N+](=O)[O-])c2c(=Nc3ccccc3)n(-c3ccccc3)n(O)c2c1	SIAE primary 25.0 | SIAE inh conf inactive
O=C1CCCC(=O)N1c1ccc(O)cc1	none
CCCCN(CC)CCCNC(=O)c1cn(C)c2ccc(S(=O)(=O)N(C)C3CCCCC3)cc2c1=O	none
CCOC(=O)CC[C@@]1(C(=O)OCC)C[C@@H](CC(=O)N2CCSCC2)C(=O)N2CCCC=C21	none
COc1cccc(/C=C2\CC3(OC(=O)C4CCCCC4)CCCN2C3)c1 (stereo not drawn)	none
O=C(CCCc1nc2ccccc2s1)N1CCN(c2ccccc2F)CC1	none
O=C1N=c2ccccc2=C1c1sc(=S)n(NC(=O)c2cccc(O)c2)c1O	SIAE primary 29.0 | SIAE inh conf 32.6
O=C(Nc1ccc2[nH]c(=S)sc2c1)Nc1ccccc1F	SIAE primary 26.2 | SIAE inh conf inactive
O=C1Nc2ccc(Br)cc2/C1=C/C(=O)c1ccc2c(c1)OCO2	SIAE primary 19 | SIAE inh conf inactive
Cc1c(O)ccc(/C(Cc2ccc3ccccc3n2)=N\O)c1O	SIAE primary 51.9 | SIAE inh conf 42.2
O=C(/C=C/c1ccccc1)NC(=S)Nc1ccccc1O	SIAE primary 24 | SIAE inh conf inactive
COC(=O)[C@]12C[C@H](CC(=O)N3CCC(c4ccccc4)CC3)C(=O)N(CCC3=CCCCC3)C1=C[C@H](C(C)C)O[C@@H]2C1CC1	none
